Bioassay records: PubChem, Johns Hopkins Ion Channel Center
An excerpt weighted towards active compounds, which were near 2.3% of everything screened.
TRPC4 potent = allosteric potentiators of mouse TRPC4 channel | Q9QUQ5 | HEK293 TRPC4beta/mu-opioid, DAMGO EC20, Fluo-4 Ca2+ flux; active compounds read high | B-score at 10 µM | actives 0.42% (n = 310,000) | AID 2227;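 active = B-score of calcium response area above 5 SD of library B-scores, with initial fluorescence ratio within 5 SD of library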;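 note: B-score of integrated fluorescence ratio over time as area under calcium response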
Target sequence (Q9QUQ5 whole entry, looked up): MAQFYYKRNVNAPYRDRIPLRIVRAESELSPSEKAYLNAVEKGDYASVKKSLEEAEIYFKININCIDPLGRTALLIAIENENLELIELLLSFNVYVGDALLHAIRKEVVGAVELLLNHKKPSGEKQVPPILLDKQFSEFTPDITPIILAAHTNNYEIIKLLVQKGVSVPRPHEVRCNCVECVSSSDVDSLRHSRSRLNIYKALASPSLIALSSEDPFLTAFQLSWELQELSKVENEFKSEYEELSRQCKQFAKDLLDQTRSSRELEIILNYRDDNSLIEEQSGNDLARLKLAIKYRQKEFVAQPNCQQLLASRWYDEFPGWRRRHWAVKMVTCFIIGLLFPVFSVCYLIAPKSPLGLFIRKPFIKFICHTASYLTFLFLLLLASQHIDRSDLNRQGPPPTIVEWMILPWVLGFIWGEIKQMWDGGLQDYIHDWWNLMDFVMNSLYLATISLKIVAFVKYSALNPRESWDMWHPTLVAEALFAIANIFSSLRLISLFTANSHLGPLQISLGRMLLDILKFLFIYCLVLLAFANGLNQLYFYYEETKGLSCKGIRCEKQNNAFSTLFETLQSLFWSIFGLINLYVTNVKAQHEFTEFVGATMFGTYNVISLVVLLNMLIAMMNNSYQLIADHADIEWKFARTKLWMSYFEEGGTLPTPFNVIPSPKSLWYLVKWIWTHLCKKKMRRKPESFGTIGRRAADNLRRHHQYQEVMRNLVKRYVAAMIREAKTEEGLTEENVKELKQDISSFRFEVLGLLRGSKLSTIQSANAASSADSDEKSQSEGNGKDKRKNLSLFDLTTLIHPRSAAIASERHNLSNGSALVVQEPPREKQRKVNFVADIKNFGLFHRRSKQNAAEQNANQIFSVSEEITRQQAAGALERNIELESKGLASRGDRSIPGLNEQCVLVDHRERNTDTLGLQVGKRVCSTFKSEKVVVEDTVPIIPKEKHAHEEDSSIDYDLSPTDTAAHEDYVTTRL
TRPC6 inh = blocks the mouse TRPC6 cation channel | Q61143 | HEK293-TRPC6, membrane potential dye, ACh-evoked depolarization; active compounds read low | B-score at 10 µM | actives 1.1% (n = 310,000) | AID 2553;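 active = B-score under library mean minus 3 SD, initial fluorescence not abnormally high, positive integrated signal ratio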;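 note: B-score derived from integrated fluorescence ratio over the kinetic read; more negative B-score means stronger inhibition of depolarization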
TRPC6 act = activates the mouse TRPC6 cation channel | B-score at 10 µM | HEK293-TRPC6 membrane potential dye fluorescence; active compounds read high | actives 0.13% (n = 310,000) | Q61143;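 active = B-score of the integrated fluorescence ratio above library mean plus 3 SD, and starting fluorescence ratio within library mean plus 5 SD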;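 note: higher score means more depolarization so channel activation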
TRPC4 agonist = opens the mouse TRPC4 cation channel. Q9QUQ5. HEK293 TRPC4beta/mu-opioid, Fluo4 calcium fluorescence; active compounds read high. B-score at 10 µM. actives 0.49% (n = 310,000). AID 2237;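 active = B-score above 5 SD of library B-scores, and initial fluorescence ratio not above library mean plus 5 SD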;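 note: positive B-score marks a calcium rise read as TRPC4 activation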
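System – HEK293 cells stably co-expressing mouse TRPC4beta and mu-opioid receptor · Signal – Fluo4 calcium-sensitive dye fluorescence, kinetic, 1 Hz baseline · Benchmarks – buffer (low) and maximal DAMGO (high) · Read-out – B score of integrated fluorescence ratio per well · Incubation – dye loading 45 min room temperature, 110 s kinetic read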
TRPC4 inh = inhibitors of mouse TRPC4 channel. Q9QUQ5. HEK293 TRPC4beta/mu-opioid, DAMGO-evoked Fluo4 calcium flux; active compounds read low. B-score at 10 µM. actives 0.39% (n = 300,000);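 active = B-score over 3 SD under the library average, no early fluorescence shift, positive overall ratio signal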
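Assay system: HEK293 cells with stable TRPC4beta plus mu-opioid receptor expression. Dosing: single dose. Measured by: Fluo4 Ca2+ flux fluorescence. Also added: DAMGO in two steps, submaximal then maximal. Read-out: B score from integrated Fluo4 fluorescence ratio.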
HEK293 TRPC6 ctr = checks TRPC6 modulator effects in parental HEK293 cells | membrane potential signal change, % at 10 µM | AID 488924 | membrane potential dye fluorescence | actives 51% (n = 2,400) | shares compounds with TRPC6 inh;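 active = membrane potential signal moves up or down beyond 5 SD from buffer-only wells, on both duplicate plates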
HEK293 MPD ctr 2 = second counter-screen for TRPC6 modulators: effect in parental HEK293 cells; shares compounds with TRPC6 inh; membrane potential dye fluorescence; after compound, maximal acetylcholine stimulation; actives 14% (n = 2,400); inhibition, % at 10 µM;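 active = membrane potential signal drops by more than 5 SD from the mean control signal, in both duplicate plates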;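 note: plate controls were acetylcholine ECmax control wells for no effect and buffer only wells for full effect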
TRPC4 ctr mod = tests whether TRPC6 modulators also affect mouse TRPC4. shares compounds with TRPC6 inh. HEK293 TRPC4/mu-opioid, membrane potential fluorescence. percent change from control (negative = decrease, positive = increase), % at 10 µM. actives 69% (n = 2,400);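 active = membrane potential signal moved up or down beyond 5 SD of buffer control wells, in both duplicate plates, actives on both sides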;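 note: plate controls were assay buffer wells for no effect and DAMGO maximal-effect wells for full effect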
TRPC4 ctr inh 2 = second selectivity test of TRPC6 modulators against mouse TRPC4. HEK293 TRPC4/mu-opioid, membrane potential dye fluorescence; stimulated with maximal-effect DAMGO. inhibition, % at 10 µM. shares compounds with TRPC6 inh. AID 488928. actives 55% (n = 2,400);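 active = drop in membrane potential signal beyond 5 SD of the control wells in both duplicate plates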;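 note: TRPC4 counter screen for TRPC6 hits run under conditions tuned for TRPC6 not TRPC4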
TRPC6 act confirm = mouse TRPC6 activator confirmation. shares compounds with TRPC6 inh. HEK293-TRPC6 membrane potential dye fluorescence, FDSS. activation, % at 10 µM. actives 11% (n = 2,800);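 active = ratio signal rise beyond 5 SD above unstimulated control wells' mean, seen in both duplicate runs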;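 note: plate controls were buffer EC0 wells for no effect and acetylcholine ECmax response for full effect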
An asterisk follows results filed as active; i = inactive; + = active, no number.

SMILES	TRPC4 potent	TRPC6 inh	TRPC6 act	TRPC4 agonist	TRPC4 inh	others
CC(=O)N(CCC(Cc1ccccc1)c1ccc2c(c1)OCO2)Cc1ccccc1F (stereo not drawn)	i	i	i	i	i
O=C(C1CCOCC1)N1CCCC(N2CCN(c3ccc(F)cc3)CC2)C1 (stereo not drawn)	i	i	i	i	i
O=C(NC(=S)N1CCOCC1)c1ccc(F)cc1	i	i	i	i	i
Cc1cc(C)c(C)c(C(=O)C2OC(=O)C(C)(C)C(=O)C2(C)C)c1C (stereo not drawn)	i	i	i	i	i
CCOc1ccc(-n2cnnn2)cc1S(=O)(=O)NCc1ccccc1	i	i	i	i	-7*
COc1ccc(C[C@H]2CN3C(=NC[C@@H]3Cc3ccccc3)N2CCNC(=O)CCC2CCCCC2)cc1	i	i	i	60*	i
COc1ccc(CNCc2ccc3c(c2)OCO3)c(OC)c1OC	i	i	i	i	i
Cc1cccc(-c2nnc(SCc3nc4ccccc4[nH]3)n2Cc2ccco2)c1	i	i	i	i	-7*
COCCNc1ccc(-c2nn(C)c(=O)c3ccccc23)cc1[N+](=O)[O-]	i	i	i	i	i
O=C(CSc1ccccc1)NNC(=O)c1ccccc1O	i	i	i	i	i
CCCC1(c2ccccc2)NC(=O)N(CC(=O)c2[nH]c(C)c(C(=O)OCC)c2C)C1=O (stereo not drawn)	15*	i	i	i	i
O=C(Cc1ccc(Br)cc1)Nc1ccccc1Sc1ccccc1	i	i	i	i	i
CN1C(=O)c2cccc3c(N(C)C)ccc(c23)C1=O	i	i	19*	i	i	HEK293 TRPC6 ctr=927%*;HEK293 MPD ctr 2=+;TRPC4 ctr mod=144%*;TRPC4 ctr inh 2=58%*;TRPC6 act confirm=234%*
CN(C)S(=O)(=O)N1CCCN(S(=O)(=O)N(C)C)CC1	i	i	i	i	i
COc1cc(S(=O)(=O)NCc2ccc3c(c2)OCO3)ccc1F	i	i	i	i	i
CCCN(CCC)CCSc1nc(O)c(C(C)C)c(=O)[nH]1	12*	i	i	i	i
COC(=O)NCC(c1cccnc1)N1CCN(c2ccccc2OC)CC1 (stereo not drawn)	i	i	i	69*	i
Cc1oc(-c2ccc(Cl)cc2)nc1CS(=O)CC(=O)NCCN1CCCCCC1 (stereo not drawn)	i	i	i	i	i
CCN(C(=O)c1c(-c2ccccc2Cl)noc1C)C1CCCCC1	i	i	i	i	-6*
CCOC(=O)c1cnc2c(cnn2C)c1NCCCN(C)C	i	i	i	i	i
CCCCN(CC)CCNC(=O)c1cc2c(=O)n(C)c3ccccc3c2n1C	14*	i	i	67*	i
COc1nc(N=C(N)N)nc2ccc(C)cc12	i	i	i	i	-5*
COc1ccccc1NC(=O)C1CCCN(S(=O)(=O)c2ccc3c(c2)CC(C)N3C(C)=O)C1 (stereo not drawn)	i	i	i	i	i
COc1ccc(CCC(=O)OCC(=O)N(CC(C)C)c2c(N)n(Cc3ccccc3)c(=O)[nH]c2=O)cc1	i	i	i	i	i
OC(CNCc1ccc(Cl)cc1)COc1ccccc1 (stereo not drawn)	i	i	i	i	i
SMILES	TRPC4 potent	TRPC6 inh	TRPC6 act	TRPC4 agonist	TRPC4 inh	others
COC(=O)C1=NN(C(=O)c2cccc(Br)c2)C(O)(c2ccc(Cl)cc2)C1 (stereo not drawn)	i	i	30*	100*	i	HEK293 TRPC6 ctr=457%*;HEK293 MPD ctr 2=i;TRPC4 ctr mod=94%*;TRPC4 ctr inh 2=i;TRPC6 act confirm=326%*
CCNC(=O)N1c2ccc(OCC)cc2C(C)=CC1(C)C	i	i	i	i	-7*
COc1ccc(Cl)c2sc(N(CCN(C)C)C(=O)CCS(=O)(=O)c3ccc(C)cc3)nc12	23*	i	i	i	i
C#CCOCCOCCOCCNc1nc(N2CCN(C(=O)C([C@@H](C)CC)n3cc(C(N)COC(=O)C(F)(F)F)nn3)CC2)nc(N2CCN(C(=O)[C@H](CCCCN)n3cc(C(N)[C@H](C)CC)nn3)CC2)n1 (stereo partly drawn)	i	i	i	i	i
O=C(Nc1nnc(-c2ccc3c(c2)CCCC3)o1)c1ccccc1Cl	i	i	i	i	i
CCC1Cc2c(nc(N)c3c(N)nc(N4CCCCC4)c(C#N)c23)O1 (stereo not drawn)	i	i	i	i	i
COc1ccc2nc(NS(=O)(=O)c3ccc(NC(C)=O)cc3)sc2c1	i	i	i	122*	-7*
CN(C)c1ccc(/C=C/C(=O)c2cccnc2)cc1	i	i	133*	i	i	HEK293 TRPC6 ctr=+;HEK293 MPD ctr 2=+;TRPC4 ctr mod=470%*;TRPC4 ctr inh 2=160%*;TRPC6 act confirm=864%*
Cc1ccc(C(=O)NNC(=S)NC(=O)c2ccccc2)cc1	i	i	i	218*	i
COc1cc(C)c(S(=O)(=O)N2CCN(C)CC2)cc1C	i	i	i	i	i
CCOc1ccc(NC(=O)CN(C)C(=O)c2cc(S(=O)(=O)N3CCCCCC3)ccc2OC)cc1OCC	i	i	i	i	i
CCOC(=O)C1(CC2CC2)CCN(Cc2cnc(-c3ccccc3C)nc2)CC1	i	i	i	118*	i
COc1cc(/C=C/C(=O)OCC(=O)Nc2c(C)n(C)n(-c3ccccc3)c2=O)ccc1OCC#N	i	i	i	125*	i
Cc1nc(Nc2ccccc2)sc1C(=O)Nc1ccccc1	i	i	i	i	i
CCN1C(=O)/C(=C/N2CCc3ccccc32)SC1=S	i	i	i	i	i
Cc1occc1C(=O)/C(C#N)=C/c1ccc(O)c(Br)c1	i	i	73*	46*	i	HEK293 TRPC6 ctr=+;HEK293 MPD ctr 2=107%*;TRPC4 ctr mod=236%*;TRPC4 ctr inh 2=i;TRPC6 act confirm=508%*
COc1ccc(CNCc2c(O)c(Cl)cc3c(C)c(C)c(=O)oc23)c(OC)c1	i	i	i	i	i
